Source: ChEMBL document CHEMBL3734698, “1H-Pyrazolo[3,4-g]hexahydro-isoquinolines as potent GR antagonists with reduced hERG inhibition and an improved pharmacokinetic profile” (Bioorg Med Chem Lett, 2015)
Calls of active or inactive are those of the source. No cut-off for these calls is given here.

System: Rattus norvegicus
Assay: Reduction in olanzapine-induced weight gain in rat at 20 mg/kg, po bid administered for 21 days measured from day 4 of compound dosing
Format: functional, organism-based
Conditions: not given
In the case of `CCOC[C@]12Cc3cnn(-c4ccc(F)cc4)c3C=C1CCN(S(=O)(=O)c1ccc(C(F)(F)F)cc1)C2`, the Activity is reported as “Active”.

System: not listed separately
Assay: Cmax in rat at 5 mg/kg, po
Format: ADME, organism-based
Parameters: dose 5 mg/kg, route oral
Conditions: in vivo
In short: (§1)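 Rat pharmacokinetics: oral dosing at 5 mg/kg in 10% DMSO in 0.5% aqueous methyl cellulose. Intravenous dosing at 1 mg/kg in 10% DMSO, 45% PEG400 and 45% propylene glycol. Plasma Cmax was taken after the oral dose and clearance after the iv dose, and oral bioavailability was derived.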
Compound `O=C(c1ccccn1)[C@]12Cc3cnn(-c4ccc(F)cc4)c3C=C1CCN(S(=O)(=O)c1cccc(C(F)(F)F)c1)C2` has a Cmax of 155 ng/mL.

System: not listed separately
Assay: Clearance in rat at 1 mg/kg, iv
Format: ADME, organism-based
Conditions: in vivo
In short: as §1
`O=C(c1ccccn1)[C@]12Cc3cnn(-c4ccc(F)cc4)c3C=C1CCN(S(=O)(=O)c1cccc(C(F)(F)F)c1)C2` showed a clearance of 40 mL/min/kg.

Target: T1, Glucocorticoid receptor (Homo sapiens, UniProt P04150)
T1 sequence (P04150 whole entry): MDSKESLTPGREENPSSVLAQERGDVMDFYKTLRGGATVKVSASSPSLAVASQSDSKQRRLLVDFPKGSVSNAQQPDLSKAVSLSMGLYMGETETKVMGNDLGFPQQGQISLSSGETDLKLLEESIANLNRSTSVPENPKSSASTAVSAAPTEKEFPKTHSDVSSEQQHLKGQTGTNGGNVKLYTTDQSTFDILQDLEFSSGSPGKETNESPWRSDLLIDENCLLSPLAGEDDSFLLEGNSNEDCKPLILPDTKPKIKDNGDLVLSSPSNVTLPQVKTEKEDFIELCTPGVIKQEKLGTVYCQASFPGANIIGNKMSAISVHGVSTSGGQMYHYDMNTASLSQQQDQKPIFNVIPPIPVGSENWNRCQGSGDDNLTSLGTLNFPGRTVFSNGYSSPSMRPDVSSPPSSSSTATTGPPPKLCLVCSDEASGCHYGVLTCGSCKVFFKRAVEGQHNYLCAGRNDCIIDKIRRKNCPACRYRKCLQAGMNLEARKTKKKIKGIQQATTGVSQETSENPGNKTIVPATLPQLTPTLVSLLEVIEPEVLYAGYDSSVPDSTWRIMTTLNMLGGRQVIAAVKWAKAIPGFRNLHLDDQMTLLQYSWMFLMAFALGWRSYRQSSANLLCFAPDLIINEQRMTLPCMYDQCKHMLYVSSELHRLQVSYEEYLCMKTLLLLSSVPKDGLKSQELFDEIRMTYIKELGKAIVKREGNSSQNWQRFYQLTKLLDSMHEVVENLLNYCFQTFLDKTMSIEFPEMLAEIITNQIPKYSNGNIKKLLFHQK
Assay: Antagonist activity at glucocorticoid receptor in human HepG2 cells assessed as inhibition of glucocorticoid-induced TAT activity after 24 hrs
Format: cell-based
Conditions: not given
With `O=C(c1ccccn1)[C@]12Cc3cnn(-c4ccc(F)cc4)c3C=C1CCN(S(=O)(=O)c1cccc(C(F)(F)F)c1)C2` the Ki was 14 nM.
In the case of `O=C(c1cnccn1)[C@]12Cc3cnn(-c4ccc(F)cc4)c3C=C1CCN(S(=O)(=O)c1ccc(C(F)(F)F)cc1)C2`, the Ki is reported as 98 nM.
Compound `O=C(c1ccco1)[C@]12Cc3cnn(-c4ccc(F)cc4)c3C=C1CCN(S(=O)(=O)c1ccc(C(F)(F)F)cc1)C2` has a Ki of 31 nM.
Compound `O=C(c1cccs1)[C@]12Cc3cnn(-c4ccc(F)cc4)c3C=C1CCN(S(=O)(=O)c1ccc(C(F)(F)F)cc1)C2` has a Ki of 27 nM.
For `O=C(c1ccccn1)[C@]12Cc3cnn(-c4ccc(F)cc4)c3C=C1CCN(S(=O)(=O)c1ccc(F)cc1)C2`, the Ki was 16 nM.
`O=C(c1nccs1)[C@]12Cc3cnn(-c4ccc(F)cc4)c3C=C1CCN(S(=O)(=O)c1ccc(C(F)(F)F)cc1)C2` gave a Ki of 18 nM.
`O=C(c1cncs1)[C@]12Cc3cnn(-c4ccc(F)cc4)c3C=C1CCN(S(=O)(=O)c1ccc(C(F)(F)F)cc1)C2` showed a Ki of 260 nM.
`O=C(c1ncc[nH]1)[C@]12Cc3cnn(-c4ccc(F)cc4)c3C=C1CCN(S(=O)(=O)c1ccc(C(F)(F)F)cc1)C2` gave a Ki of 52 nM.
Compound `O=C(c1cocn1)[C@]12Cc3cnn(-c4ccc(F)cc4)c3C=C1CCN(S(=O)(=O)c1ccc(C(F)(F)F)cc1)C2` has a Ki of 63 nM.
For `O=C(c1cscn1)[C@]12Cc3cnn(-c4ccc(F)cc4)c3C=C1CCN(S(=O)(=O)c1ccc(C(F)(F)F)cc1)C2`, the Ki was 22 nM.
Work on `O=C(c1cccnc1)[C@]12Cc3cnn(-c4ccc(F)cc4)c3C=C1CCN(S(=O)(=O)c1ccc(C(F)(F)F)cc1)C2` yielded a Ki of 151 nM.

Target: T1, Glucocorticoid receptor
Assay: Binding affinity to human recombinant glucocorticoid receptor by fluorescence polarization assay
Conditions: not given
With `O=C(c1ccccn1)[C@]12Cc3cnn(-c4ccc(F)cc4)c3C=C1CCN(S(=O)(=O)c1cccc(C(F)(F)F)c1)C2` the Ki was 0.1 nM.
With `O=C(c1cnccn1)[C@]12Cc3cnn(-c4ccc(F)cc4)c3C=C1CCN(S(=O)(=O)c1ccc(C(F)(F)F)cc1)C2` the Ki was 0.21 nM.
In the case of `O=C(c1ccco1)[C@]12Cc3cnn(-c4ccc(F)cc4)c3C=C1CCN(S(=O)(=O)c1ccc(C(F)(F)F)cc1)C2`, the Ki is reported as 0.17 nM.
With `O=C(c1cccs1)[C@]12Cc3cnn(-c4ccc(F)cc4)c3C=C1CCN(S(=O)(=O)c1ccc(C(F)(F)F)cc1)C2` the Ki was 0.41 nM.
With `O=C(c1ccccn1)[C@]12Cc3cnn(-c4ccc(F)cc4)c3C=C1CCN(S(=O)(=O)c1ccc(F)cc1)C2` the Ki was 0.13 nM.
`O=C(c1nccs1)[C@]12Cc3cnn(-c4ccc(F)cc4)c3C=C1CCN(S(=O)(=O)c1ccc(C(F)(F)F)cc1)C2` showed a Ki of 0.23 nM.
`O=C(c1cncs1)[C@]12Cc3cnn(-c4ccc(F)cc4)c3C=C1CCN(S(=O)(=O)c1ccc(C(F)(F)F)cc1)C2` showed a Ki of 0.33 nM.
Work on `O=C(c1ncc[nH]1)[C@]12Cc3cnn(-c4ccc(F)cc4)c3C=C1CCN(S(=O)(=O)c1ccc(C(F)(F)F)cc1)C2` yielded a Ki of 0.47 nM.
Compound `O=C(c1cocn1)[C@]12Cc3cnn(-c4ccc(F)cc4)c3C=C1CCN(S(=O)(=O)c1ccc(C(F)(F)F)cc1)C2` has a Ki of 0.16 nM.
`O=C(c1cscn1)[C@]12Cc3cnn(-c4ccc(F)cc4)c3C=C1CCN(S(=O)(=O)c1ccc(C(F)(F)F)cc1)C2` showed a Ki of 0.14 nM.
With `O=C(c1cccnc1)[C@]12Cc3cnn(-c4ccc(F)cc4)c3C=C1CCN(S(=O)(=O)c1ccc(C(F)(F)F)cc1)C2` the Ki was 0.83 nM.
